APP 5'UTR act = APP 5'UTR luciferase reporter activation; AID 1276; activation, % at 2 µM; actives 1% (n = 190,000); SH-SY5Y APP 5'UTR luciferase reporter, luminescence; zero percent = DMSO vehicle wells;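 active = activation above a set limit, based on mean plus 3 SD of controls, cut at about 140% in these data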
STAT1 act = activators of IFN-gamma induced STAT1 signaling; NIH 3T3 STAT1-luciferase reporter, luminescence; 100% = IFN-gamma alone, no compound; activation (% of control), % at 5.5 µM; actives 2.6% (n = 200,000); AID 932;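 active = activation above the screen-wide mean activation plus 3 SD, cut at about 130% in these data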;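 note: raw ratio to IFN-gamma control signal so 100% means no change and 0% no light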
STAT1 blocker = reduces IFN-gamma driven STAT1 reporter signal | inhibition, % at 5.5 µM | AID 920 | actives 0.35% (n = 200,000) | NIH 3T3 STAT1-luciferase reporter, luminescence;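 active = inhibition above a set limit, the mean inhibition across all tested compounds plus 3 SD, cut at about 34% in these data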;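 note: 0% = IFN-gamma with DMSO and 100% = IFN-gamma with 300 µM nifuroxazide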
STAT3 act = STAT3 signaling activation; U3A cells, IL-6 STAT3-luciferase reporter, luminescence; 100% = signal with IL-6 EC80 alone; activation (% of control), % at 5.6 µM; actives 0.91% (n = 190,000); AID 871;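 active = activation above the screen-wide mean of compound activation plus 3 SD, cut at about 130% in these data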;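 note: 0% = background luminescence of wells with medium and substrate only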
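Assay system – human STAT1-deficient U3A cells with stable STAT3-luciferase reporter · Also added – IL-6 (33 ng/mL) · Schedule – compound 1 h, then IL-6 6 h at 37 °C · Technique – reporter luminescence signal · Evaluation – % activation versus median of IL-6-stimulated wells · Benchmarks – IL-6-only wells as 100% reference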
NF-kB expr up = NF-kB expression increase, human neuronal cells | NF-kB reporter expression; hits give high values | fold change at 12.5 µM | actives 1.6% (n = 190,000) | AID 1239; in the data active = fold change above about 3.3
Pf gametocyte = P. falciparum stage V gametocyte viability inhibition; P. falciparum stage V gametocytes, ATP luminescence, 24 h; inhibition, % at 10.9 µM; actives 0.065% (n = 150,000);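 active = inhibition above the mean plus 3 SD of compounds within the control limits, set per campaign, cut at about 38% in these data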;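 note: 0% = DMSO wells and 100% = medium only without gametocytes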
The depositor's hits bear a star. Rows were chosen to be rich in hits. Some 3.9% of all compounds tested hit in one or more screens of this group.

For COc1ccc(/C=C/C(=O)Oc2cccc(/C=N/NC(=O)c3cccc(F)c3)c2)cc1 the results were APP 5'UTR act 33.1, STAT1 act 117.4, STAT1 blocker -19.5, STAT3 act 102.6 and NF-kB expr up 2.73.
CC(=O)c1ccc(NC(=O)c2cc3ccccc3o2)cc1 was read as Pf gametocyte -1.5.
`CCCc1cc2c(=O)c(-c3ccccn3)c(C)oc2cc1O` gave APP 5'UTR act 30.1, STAT1 act 95.8, STAT1 blocker 3.4, STAT3 act 116.1, NF-kB expr up 1.17 and Pf gametocyte -4.4.
For Cc1cc(-c2nnc(CCC(=O)N3CCN(Cc4cccnc4)CC3)o2)c(C)o1 the results were APP 5'UTR act 2.0, STAT1 act 95.2, STAT1 blocker 3.8, STAT3 act 96.6, NF-kB expr up 1.19 and Pf gametocyte 0.8.
For Fc1ccc(Nc2ccc(-c3ccc(F)cc3)nn2)cc1 the results were APP 5'UTR act 81.0, STAT1 act 139.3*, STAT1 blocker -44.7, STAT3 act 97.7 and NF-kB expr up 2.67.
Screening CC(C)(C)c1ccc(OCC(O)CSc2ncn[nH]2)cc1 (stereo not given) returned APP 5'UTR act 15.8, STAT1 act 134.5*, STAT1 blocker -37.7, STAT3 act 108.2, NF-kB expr up 1.65 and Pf gametocyte -11.6.
CSC(C(=O)c1cc2ccccc2o1)c1ccccc1 (stereo not given) was read as Pf gametocyte -51.2.
For O=C1NC[C@@H](c2ccccc2)OC(=O)[C@@H](Cc2ccc(F)cc2)C/C=C\C[C@@H]1CC(=O)N(CCO)Cc1ccccc1 the results were Pf gametocyte -12.5.
COc1ccc(NC(=O)Cc2nc3ccccc3[nH]2)cc1 was read as APP 5'UTR act 3.9, STAT1 act 104.9, STAT1 blocker -5.4, STAT3 act 95.3 and NF-kB expr up 1.26.
Screening Cc1cc(/C=C2/C(=O)N(C)C(=S)N2C)c(C)n1C1CC1 returned APP 5'UTR act 51.3, STAT1 act 98.8, STAT1 blocker 3.6, STAT3 act 104.0, NF-kB expr up 2.21 and Pf gametocyte 19.1.
`Cc1cccc(NC(=O)Nc2ccc([N+](=O)[O-])cc2)n1` gave APP 5'UTR act 15.4, STAT1 act 133.9*, STAT1 blocker -36.0, STAT3 act 90.4, NF-kB expr up 1.09 and Pf gametocyte -5.6.
Clc1ccc(-c2nnc(-c3ccccc3)o2)c(Cl)c1 was read as APP 5'UTR act 119.4, STAT1 act 103.8, STAT1 blocker -4.2, STAT3 act 55.8, NF-kB expr up 4.97* and Pf gametocyte 0.5.
Cc1nc(-c2coc3cc(O)c(C)cc3c2=O)cs1 was read as APP 5'UTR act 142.0*, STAT1 act 90.1, STAT1 blocker 10.7, STAT3 act 58.3 and NF-kB expr up 2.85.
For NC1=NC(=O)/C(=C\C=C\c2ccccc2)S1 the results were APP 5'UTR act 19.4, STAT1 act 134.3*, STAT1 blocker -38.0, STAT3 act 102.1, NF-kB expr up 1.49 and Pf gametocyte 2.6.
For COc1ccc(C(=O)/C=C2\NCC3c4ccccc4CCN3C2=O)cc1 (stereo not given) the results were APP 5'UTR act 6.1, STAT1 act 100.1, STAT1 blocker -0.1, STAT3 act 134.9*, NF-kB expr up 0.95 and Pf gametocyte 15.4.
Screening Clc1ccc(-c2nc(C3CCCCC3)no2)cc1 returned APP 5'UTR act 108.3, STAT1 act 132.4*, STAT1 blocker -36.4, STAT3 act 99.1, NF-kB expr up 1.86 and Pf gametocyte 15.5.
`CSCC(O)Cn1ncc2ccccc2c1=O` (stereo not given) gave Pf gametocyte 16.7.
COc1cccc2sc(NNC(=O)COc3ccccc3)nc12 was read as APP 5'UTR act 11.9, STAT1 act 102.3, STAT1 blocker -3.5, STAT3 act 99.8, NF-kB expr up 1.08 and Pf gametocyte -14.8.
Screening COC(=O)N/N=C\C=C\c1ccc2c(c1)OCO2 returned APP 5'UTR act 38.4, STAT1 act 122.0, STAT1 blocker -24.4, STAT3 act 100.2 and NF-kB expr up 2.05.
For CC(NC(=O)Cc1cccc(C(F)(F)F)c1)c1ccc(F)cc1 (stereo not given) the results were APP 5'UTR act 20.6, STAT1 act 93.5, STAT1 blocker 3.9, STAT3 act 113.6, NF-kB expr up 0.88 and Pf gametocyte 4.4.
Screening CCc1nnc(NC(=O)c2ccc(OC)cc2)s1 returned APP 5'UTR act 128.7, STAT1 act 89.4, STAT1 blocker 9.8, STAT3 act 54.5, NF-kB expr up 4.01* and Pf gametocyte 18.9.
Screening Clc1ccc(OCCCCSc2ncccn2)cc1 returned APP 5'UTR act 13.7, STAT1 act 110.2, STAT1 blocker -11.0, STAT3 act 86.7 and NF-kB expr up 1.48.
For O=[N+]([O-])c1cc2oc3c(c2c(C=NCc2ccncc2)c1O)CCCC3 the results were APP 5'UTR act 13.1, STAT1 act 92.9, STAT1 blocker 8.0, STAT3 act 96.0 and NF-kB expr up 1.06.
Screening O=[N+]([O-])c1ccc(/C=C/c2ccc3cccc([N+](=O)[O-])c3n2)cc1 returned APP 5'UTR act -12.4, STAT1 act 112.1, STAT1 blocker -13.6, STAT3 act 87.4, NF-kB expr up 1.13 and Pf gametocyte 2.5.
Screening COc1ccc2[nH]c(C(=O)N3CCC(CO)(Cc4cccc(C(F)(F)F)c4)CC3)c(C)c2c1 returned Pf gametocyte -37.6.
For COCCCNC(=O)COc1ccc(S(=O)(=O)NCc2ccccc2)cc1Cl the results were APP 5'UTR act 7.4, STAT1 act 100.4, STAT1 blocker -1.0, STAT3 act 100.3, NF-kB expr up 1.23 and Pf gametocyte 8.7.
For COc1cccc(/C=N/Nc2ccc(S(=O)(=O)O)cc2)c1O the results were APP 5'UTR act 14.4, STAT1 act 97.7, STAT1 blocker 2.5, STAT3 act 107.4, NF-kB expr up 1.05 and Pf gametocyte 0.7.
Fc1ccccc1C1CC(c2ccco2)=Nc2ccccc2S1 (stereo not given) was read as Pf gametocyte 3.8.
Cc1cc(N2CCOCC2)n2ncc(-c3ccc(Cl)cc3)c2n1 was read as Pf gametocyte 10.4.
For CCc1ccc(NC(=O)c2cc(-c3ccco3)on2)cc1 the results were APP 5'UTR act -6.2, STAT1 act 129.7*, STAT1 blocker -32.1, STAT3 act 93.7 and NF-kB expr up 2.64.
Cc1c(C#N)c(NC(=O)CCl)n(Cc2ccc(F)cc2)c1C was read as APP 5'UTR act 11.9, STAT1 act 67.7, STAT1 blocker 34.3*, STAT3 act 75.8, NF-kB expr up 0.22 and Pf gametocyte -3.8.
For c1ccc(-n2ncc3c(N4CCCCC4)ncnc32)cc1 the results were APP 5'UTR act 114.6, STAT1 act 40.5, STAT1 blocker 65.7*, STAT3 act 25.1 and NF-kB expr up 1.97.
Screening CCC(C)C(NC(=O)C(C)NC(=O)CNC(=O)OC(C)(C)C)C(N)=O (stereo not given) returned APP 5'UTR act -7.5, STAT1 act 94.5, STAT1 blocker 4.1, STAT3 act 97.4 and NF-kB expr up 1.09.
`Cn1nnc2cc(C(=O)Nc3ccccc3)ccc21` gave APP 5'UTR act 27.9, STAT1 act 129.6*, STAT1 blocker -33.6, STAT3 act 82.6, NF-kB expr up 1.75 and Pf gametocyte -15.0.

Bioassay records as filed in PubChem BioAssay.
